We go through six compounds from ChEMBL document CHEMBL1142298, “Synthesis and dopamine receptor affinities of N-alkyl-11-hydroxy-2-methoxynoraporphines: N-alkyl substituents determine D1 versus D2 receptor selectivity” (J Med Chem, 2008).

The species named for assay [1] is Rattus norvegicus. The assay can be described thus: Selectivity ratio of rat dopamine D2 receptor to rat dopamine D1 receptor.
The target of assay [2] is D(1A) dopamine receptor (Rattus norvegicus, UniProt P18901). Description: Displacement of [3H]SCH-23390 from dopamine D1 receptor in rat striatum. In outline: (§1)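 Competitive radioligand binding on membrane homogenates prepared from rat striatum tissue, following a previously published procedure.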
Sequence of D(1A) dopamine receptor (P18901 whole entry): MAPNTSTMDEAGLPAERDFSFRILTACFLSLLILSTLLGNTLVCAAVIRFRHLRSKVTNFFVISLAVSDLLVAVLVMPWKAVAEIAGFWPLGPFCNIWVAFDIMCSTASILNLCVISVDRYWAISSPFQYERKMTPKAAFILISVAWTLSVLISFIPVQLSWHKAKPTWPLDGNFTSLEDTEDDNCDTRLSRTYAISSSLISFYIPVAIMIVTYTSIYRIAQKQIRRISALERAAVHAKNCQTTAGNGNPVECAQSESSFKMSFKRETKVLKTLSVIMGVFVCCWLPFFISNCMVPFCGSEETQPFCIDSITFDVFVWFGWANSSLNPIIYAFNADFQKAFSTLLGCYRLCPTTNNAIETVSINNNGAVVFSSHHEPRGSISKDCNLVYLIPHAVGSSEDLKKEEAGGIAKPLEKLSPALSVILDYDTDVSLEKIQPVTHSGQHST
(In general: Displacement assays read how much labelled ligand stays bound in the presence of the test substance.)

Assay [3] addresses D(2) dopamine receptor (Rattus norvegicus, UniProt P61169). Description: Displacement of [3H]neomonapride from dopamine D2 receptor in rat striatum. A digest of the protocol:
as §1

Sequence of D(2) dopamine receptor (P61169 whole entry): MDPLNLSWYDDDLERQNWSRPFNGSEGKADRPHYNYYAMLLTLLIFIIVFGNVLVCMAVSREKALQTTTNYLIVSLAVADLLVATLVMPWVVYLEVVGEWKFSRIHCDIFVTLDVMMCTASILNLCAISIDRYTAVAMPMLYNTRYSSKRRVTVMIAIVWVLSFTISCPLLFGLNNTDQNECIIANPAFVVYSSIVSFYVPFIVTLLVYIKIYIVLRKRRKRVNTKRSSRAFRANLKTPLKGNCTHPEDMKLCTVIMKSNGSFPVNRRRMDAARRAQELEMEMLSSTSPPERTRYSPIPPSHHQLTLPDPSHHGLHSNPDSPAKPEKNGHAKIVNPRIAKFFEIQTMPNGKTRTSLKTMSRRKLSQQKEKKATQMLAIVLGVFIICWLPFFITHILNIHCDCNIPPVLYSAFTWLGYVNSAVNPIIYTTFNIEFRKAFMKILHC

What is called Ki is the dissociation constant of the complex between target and ligand, obtained from inhibition or displacement. Higher therefore signals weaker binding. `CCCN1CCc2cc(OC)cc3c2[C@H]1Cc1ccc(O)c(O)c1-3`: in assay [1], the Ratio Ki was 4860. Moreover, the figures for the inhibition constant Ki in assay [2] and in assay [3] were 6450 nM and 1.3 nM, respectively.
The like results for `CN1CCc2cccc3c2[C@H]1Cc1cccc(O)c1-3` were, in that order, 0.24, 26.5 nM and 108 nM.
As for `CCCCN1CCc2cc(OC)cc3c2[C@H]1Cc1cccc(O)c1-3`, the inhibition constant (Ki) in assay [2] and in assay [3] was more than 10000 nM throughout.
In the case of `COc1cc2c3c(c1)-c1c(ccc(O)c1O)C[C@H]3N(C)CC2`, in assay [1], the Ratio Ki is more than 2860. Also, the inhibition constant (Ki) in assay [2] was more than 10000 nM; in assay [3], 3.5 nM.
The like results for `CCN1CCc2cc(OC)cc3c2[C@H]1Cc1cccc(O)c1-3` were, in that order, 4.6, 130 nM and 28 nM.
The like results for `COc1cc2c3c(c1)-c1c(O)cccc1C[C@H]3N(C)CC2` were, in that order, 0.19, 46 nM and 235 nM.
